# Test results from ChEMBL document CHEMBL1132424, “Design, synthesis, and evaluation of a novel sequence-selective epoxide-containing DNA cross-linking agent based on the pyrrolo[2, 1-c][1,4]benzodiazepine system” (J Med Chem, 1999).
# Experiments:
# [1] = test system: Nucleic Acid; experiment: Effect on thermal denaturation temperature of CT-DNA after incubation for 36 hours with the compound; type: functional; conditions: Bos taurus
# Summary of the method: (§1)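 Calf thymus duplex DNA (100 µM in phosphate) with PBD at 20 µM (1:5 PBD/DNA ratio), added from concentrated MeOH solution. Buffer was 10 mM sodium phosphate, 1 mM Na2EDTA, pH 7.00. Incubated at 37 °C for the stated time, then A260 read while heating 40-98 °C at 1 °C/min. Tm taken from d(A260)/dT maxima, MeOH-corrected. ΔTm = Tm(DNA+PBD) − Tm(DNA alone). Mean of three determinations.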
# [2] = In vitro cytotoxicity against. ovarian carcinoma cell line CH1cisR (cisplatin resistant counter part of CH1).; type: functional, cell-based, Homo sapiens
# Summary of the method: (§2)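 Cells seeded and left to attach overnight, then exposed in quadruplicate wells to compound (20 mM DMSO stock diluted in growth medium) at final 100 µM to 2.5 nM for 96 h at 37 °C. Cells fixed with 10% trichloroacetic acid, stained with 0.4% sulforhodamine B, absorbance read at 540 nm. IC50 from concentration versus percent absorbance of untreated wells.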
# [3] = test system: SK-OV-3; experiment: In vitro cytotoxicity against. ovarian carcinoma cell line SKOV-3.; type: functional, cell-based, Homo sapiens; summary of the method: as §2
# [4] = test system: A2780; experiment: In vitro cytotoxicity against. ovarian carcinoma cell line A2780.; type: functional, cell-based, Homo sapiens; summary of the method: as §2
# [5] = test system: Nucleic Acid; experiment: Effect on thermal denaturation temperature of CT-DNA after incubation for 4 hours with the compound; type: functional; conditions: Bos taurus; summary of the method: as §1
# [6] = test system: CH1; experiment: In vitro cytotoxicity against ovarian carcinoma cell line CH1.; type: functional, cell-based, Homo sapiens; summary of the method: as §2
# [7] = test system: A2780; experiment: In vitro cytotoxicity against. ovarian carcinoma cell line A2780cisR (cisplatin resistant counter part of A2780).; type: functional, cell-based, Homo sapiens; summary of the method: as §2
# [8] = test system: Nucleic Acid; experiment: Effect on thermal denaturation temperature of CT-DNA after incubation for 0 hours with the compound; type: functional; conditions: Bos taurus; summary of the method: as §1
# [9] = test system: Nucleic Acid; experiment: Effect on thermal denaturation temperature of CT-DNA after incubation for 18 hours with the compound; type: functional; conditions: Bos taurus; summary of the method: as §1
Compound,ΔTm [1] [°C],"IC50 ([2]; Homo sapiens, CH1cisR) [µM]","IC50 ([3]; Homo sapiens, SK-OV-3) [µM]","IC50 ([4]; Homo sapiens, A2780) [µM]",ΔTm [5] [°C],"IC50 ([6]; Homo sapiens, CH1) [µM]","IC50 ([7]; Homo sapiens, A2780) [µM]",ΔTm [8] [°C],ΔTm [9] [°C],IC50 ([2]; ch1cisr) [µM],IC50 ([3]; sk-ov-3) [µM],IC50 ([4]; a2780) [µM],IC50 ([6]; ch1) [µM],IC50 ([7]; a2780) [µM]
COc1cc2c(cc1OCC1CO1)N=C[C@@H]1CCCN1C2=O (some centres undefined),1.5,0.047,1.3,0.045,0.8,0.059,0.2,0.5,1.3,–,–,–,–,–
COc1cc2c(cc1OCCCOc1cc3c(cc1OC)C(=O)N1CCC[C@H]1C=N3)N=C[C@@H]1CCCN1C2=O [DSB-120],–,0.022,0.74,0.0072,13.1,0.033,0.21,10.2,15.1,–,–,–,–,–
CISPLATIN,–,–,–,–,–,–,–,–,–,0.17,4.2,0.16,0.029,6.1
COc1cc2c(cc1O)N=C[C@@H]1CCCN1C2=O,0.7,–,–,–,0.5,–,–,0.3,0.7,–,–,–,–,–
C=CCOc1cc2c(cc1OC)C(=O)N1CCC[C@H]1C=N2,–,0.135,3.3,1.05,0.7,0.16,1.65,0.4,0.8,–,–,–,–,–
